Compound activity from PubChem.
DAGLB inh = blocks human DAGLB lipase activity. Q8NCG7. HEK293T DAGLB membrane lysate, EnzChek fluorogenic substrate. inhibition, % at 5.17 µM. actives 0.059% (n = 340,000). AID 504411; in the data active = inhibition above about 34%;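 note: 0% = enzyme with vehicle and 100% = wells lacking enzyme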
TAAR1 agonist = human TAAR1 agonism. CHO RD-HGA16 TAAR1, Fluo-8 calcium fluorescence; vehicle wells 0%, saturating PEA agonist 100%. activation, % at 3 µM. actives 0.99% (n = 360,000);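 active = activation above the mean activation of all test compounds in the run plus 3 SD, cut at about 38% in these data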
Target sequence (Q96RJ0 whole entry, looked up): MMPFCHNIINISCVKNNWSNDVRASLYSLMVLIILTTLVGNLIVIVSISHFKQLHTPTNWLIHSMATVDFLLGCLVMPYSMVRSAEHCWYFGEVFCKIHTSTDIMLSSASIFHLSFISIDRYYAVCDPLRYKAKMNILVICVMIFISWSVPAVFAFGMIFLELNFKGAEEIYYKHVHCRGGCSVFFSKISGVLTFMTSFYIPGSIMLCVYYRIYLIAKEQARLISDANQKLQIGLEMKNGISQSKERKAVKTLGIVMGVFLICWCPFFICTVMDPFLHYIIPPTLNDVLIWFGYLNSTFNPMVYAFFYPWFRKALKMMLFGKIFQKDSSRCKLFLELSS
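Test system: RD-HGA16 (CHO) cells co-expressing Gα16 and hTAAR1; dosing: one-point dosing at 3 µM (nominal); timing: 17-24 h seeding, 75 min 37 °C dye, 30 min RT; signal: kinetic Fluo-8 calcium fluorescence; read-out basis: % activation relative to PEA EC100 response; controls: DMSO and PEA EC100; replicates: n 1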
TAAR1 antag = antagonists of human TAAR1; actives 1.5% (n = 360,000); CHO RD-HGA16 TAAR1, Fluo-8 calcium fluorescence, antagonist; AID 624466; Q96RJ0; inhibition, % at 3 µM;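 active = inhibition above a per-plate cutoff, the mean inhibition of test compounds on that plate plus 3 SD, cut at about 49% in these data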;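 note: 0% = DMSO plus EC80 beta-PEA response and 100% = DMSO alone without agonist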
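Material: CHO RD-HGA16 cells bearing hTAAR1; compound dosing: one-point dosing, 3 µM nominal final; schedule: dye loading 75 min at 37 °C, then 30 min room temperature; measured by: calcium fluorescence with Fluo-8; control set: vehicle and agonist controls; replication: n of 1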
MPTP inh = blocks calcium-induced mitochondrial swelling | isolated mouse mitochondria, Ca2+ swelling absorbance, 30 min | inhibition, % at 10 µM | actives 1.4% (n = 360,000);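 active = inhibition of 50% or more, scaled per plate between neutral and stimulator controls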;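 note: 0% = DMSO wells given calcium and 100% = 1 mM EGTA wells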
GPR7 antag = blocks human GPR7 receptor signaling; P48145; GPR7-expressing cells, fluorescence antagonist assay; inhibition, % at 4.4 µM; actives 1.1% (n = 290,000); AID 1861; in the data active = inhibition above about 16%, passing the limit was not always enough;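 note: cells stimulated with the agonist NPW; 0% = agonist with vehicle and 100% = vehicle without agonist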
Target sequence (P48145 whole entry, looked up): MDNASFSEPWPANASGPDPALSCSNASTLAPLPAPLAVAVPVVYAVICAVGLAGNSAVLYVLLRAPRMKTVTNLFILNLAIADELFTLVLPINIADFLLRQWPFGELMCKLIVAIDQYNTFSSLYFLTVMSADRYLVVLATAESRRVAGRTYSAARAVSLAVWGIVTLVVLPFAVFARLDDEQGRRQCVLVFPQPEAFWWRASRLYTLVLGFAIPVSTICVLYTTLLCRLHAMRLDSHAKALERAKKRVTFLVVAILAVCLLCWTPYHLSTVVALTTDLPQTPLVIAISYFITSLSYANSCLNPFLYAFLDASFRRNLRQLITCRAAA
Starred values were filed as active, the others as inactive; nt = no result shown. An excerpt weighted towards active compounds, which were near 4% of everything screened.

SMILES | DAGLB inh | TAAR1 agonist | TAAR1 antag | MPTP inh | GPR7 antag
CC(C)c1cc(-c2cc(C(=O)NCc3ccccc3)on2)nc(NCC2CC2)n1 | -12 | 68* | 77* | 0 | nt
Cc1ccc(S(=O)(=O)N2[C@H](CC(=O)c3cccs3)OC[C@@H]2C(C)C)cc1 | nt | 5 | -17 | -1 | nt
COc1ccc(-c2cc3nc(-c4ccccc4)cc(N4CCC(O)CC4)n3n2)cc1 | -2 | 12 | 49* | 2 | 10
COc1ccccc1N1CCN(c2ccc3c(c2)S(=O)(=O)c2cccc(C(=O)NCc4cccc(F)c4)c2C3=O)CC1 | 7 | 11 | 53* | 0 | nt
O=C(Nc1cccc(C(F)(F)F)c1)c1cccnc1NCCO | 0 | 1 | -10 | 1 | -11
O=c1[nH]c(Cc2ccc(Cl)cc2)nc2ccccc12 | 1 | 2 | 10 | -1 | -8
COc1ccc(NC(=O)C[C@H]2C(=O)N(CCc3ccccc3)C[C@@H]2c2ccc(OC)cc2)cc1 | -4 | 21 | 6 | 0 | nt
COc1ccc(NC(=O)c2cc(-c3cc(Cl)ccc3OC)n[nH]2)c(OC)c1 | nt | 2 | 54* | 2 | nt
CC(C)c1[nH]nc2c1C(c1cccc(C(F)(F)F)c1)N(Cc1ccccc1)C2=O (centres undefined) | nt | 6 | -19 | nt | nt
Cc1ccc(-c2cc(C(=O)NCCc3ccc(S(N)(=O)=O)cc3)c3ccccc3n2)cc1 | -4 | 6 | 51* | 0 | 4
CCOC(=O)N1CCN(C(=O)C[C@H]2C[C@@]3(C(=O)OC)C(=C[C@H](C(C)(C)C)O[C@@H]3C)N(Cc3ccc4c(c3)OCO4)C2=O)CC1 | nt | -2 | -11 | nt | nt
Cc1ccc(CNC(=O)c2cccc3c2C(=O)c2ccc(N4CCCCC4)cc2S3(=O)=O)cc1 | -3 | 47* | 71* | 1 | nt
O=C(N/N=C/c1ccncc1)c1cccc(NC(=O)c2ccccc2Cl)c1 | 1 | 16 | 50* | 1 | 10
Cc1cc(Cl)c(OCCCNCc2ccccc2)c(Br)c1 | -8 | 44* | 0 | 6 | 18
Cc1ccc(NC(=O)/C=C/c2ccc([N+](=O)[O-])s2)c(C)c1 | 1 | 3 | -2 | 4 | -9
CCOC(=O)C1CSCCS(=O)(=O)N1Cc1ccccc1C (centres undefined) | nt | 1 | -8 | nt | nt
OC(CNCCc1ccccc1)COc1ccc(OCC(O)CNCCc2ccccc2)cc1 (centres undefined) | -3 | 13 | 0 | -4 | 32*
NS(=O)(=O)c1ccc(Nc2nc(-c3cccc([N+](=O)[O-])c3)cs2)cc1 | 2 | 7 | 55* | 1 | 7
CCCCc1nnn2c1C1c3cc(-c4cccnc4)ccc3CCN1C(=O)C2 (centres undefined) | nt | -1 | -27 | nt | nt
CC(=O)c1c(COC(=O)c2ccncc2)nc2ccccc2[n+]1[O-] | -2 | 6 | -20 | 0 | -2
CN(C)S(=O)(=O)c1ccc(Nc2ccc(-c3ccc4c(c3)OCCO4)nn2)cc1 | 2 | 16 | 49* | 0 | -6
CCOC(=O)C1=C(COC(=O)/C=C/c2ccc(C)o2)NC(=O)NC1C (centres undefined) | -2 | 13 | 22 | 0 | nt
CO/N=C(\CS(=O)(=O)Cc1ccc(OC)cc1)c1ccc(Cl)cc1 | -6 | 43* | 24 | 1 | -2
Nc1ccc2c(c1)Cc1cc([N+](=O)[O-])ccc1-2 | 10 | 24 | 32 | 3 | 14
CCOCCc1nnc(NC(=O)Cc2ccc(Br)cc2)s1 | 0 | 46* | -12 | 2 | 4
SMILES | DAGLB inh | TAAR1 agonist | TAAR1 antag | MPTP inh | GPR7 antag
COc1cccc(-c2sc3ccccc3c2-c2ccc(OCCN(C)C)cc2)c1 | -1 | 26 | 51* | 0 | nt
CCC(CO)Nc1ccn2nc(-c3cccc(Cl)c3)cc2n1 (centres undefined) | nt | 7 | 11 | 1 | nt
COC(=O)[C@]12C[C@H](CC(=O)NCc3cccs3)C(=O)N(Cc3ccccc3)C1=C[C@H](C(C)C)O[C@@H]2C1CC1 | nt | -3 | -45 | nt | nt
Cc1cc(C(=O)CN2C(=O)CCC2=O)c(C)n1Cc1ccccc1 | 3 | 40* | 3 | 0 | 13
O=C(NCCN1CCC(n2c(=O)[nH]c3ccccc32)CC1)c1cccc2c1-c1ccccc1C2=O | nt | 10 | 59* | 0 | nt
CC(C)(C)NC(=O)COC(=O)c1ccc(O)cc1 | -2 | 23 | 4 | -3 | 16*
CN(C)CCCNc1nc2cc(-c3cnn(C)c3)sc2c(=O)n1C | nt | 0 | 19 | 0 | nt
CC(C)Cc1ccc(C(C)NC(=O)Cc2ccc(S(=O)(=O)N3CCOCC3)s2)cc1 (centres undefined) | 0 | 38* | 45 | 0 | nt
CN1CCN(c2c([N+](=O)[O-])cnc3ccccc23)CC1 | 2 | -2 | -26 | 0 | nt
O=C(Nc1ccc(N2CCOCC2)cc1N1CCOCC1)c1ccccc1 | 1 | 9 | -4 | 0 | nt
Cc1cc(N2CCN(C(=O)OC(C)(C)C)C[C@@H]2C)ccc1N1CCN(Cc2ccccc2)[C@H](C)C1 | nt | -2 | 9 | nt | nt
CC(C)(C)CC(C)(C)NC(=S)NC1CCN(Cc2ccccc2)CC1 | 0 | 33 | 23 | 1 | 27*
O=C(Nc1ccccc1)Nc1ccccc1 | -3 | 39* | 19 | 0 | nt
O=C1OC[C@@H]2CCCN2C(=O)[C@@H](CC(=O)N(CCO)Cc2ccccc2)C/C=C\C[C@@H]1Cc1ccc(F)cc1 | -1 | 26 | 54* | -2 | nt
COc1ccc(C(NC(=O)CN2C(=O)NC3(CCc4ccccc43)C2=O)c2ccc(OC)cc2)cc1 (centres undefined) | -2 | 9 | 36 | 0 | nt
C=CC[C@H](CC(=O)NCCO)C(=O)NC[C@@H](OC(=O)[C@@H](CC=C)CC(=O)OC(C)(C)C)c1ccccc1 | -3 | 4 | 6 | 0 | nt
O=C1c2cccc3c(N4CCCCC4)ccc(c23)C(=O)N1c1ccc(O)cc1 | -18 | 59* | 41 | 0 | -3
COc1ccc(-c2nnc(NC(=O)CSc3ccccc3)s2)cc1OC | 0 | 4 | 1 | 2 | -3
O=C(Nc1nc2c(s1)CN(Cc1ccccc1)CC2)c1cccc(S(=O)(=O)N2CCc3ccccc32)c1 | -14 | 38* | 21 | 0 | -12
O=C(COC(=O)c1cccc(F)c1)Nc1cccc(S(=O)(=O)N2CCCCC2)c1 | -2 | 5 | 34 | -1 | nt
Clc1ccc(C[n+]2cc(-c3ccccc3)n3c2CCCCC3)c(Cl)c1 | 1 | 1 | 6 | -1 | 29*
O=S(=O)(c1ccc(F)cc1)N1CCCc2nc(-c3ccc(F)cc3)ccc21 | nt | 0 | 0 | nt | nt
C#CCN(C[C@H]1[C@H](OC(=O)Nc2c(C)noc2C)[C@H](OC(=O)Nc2c(C)noc2C)CN(C(=O)OC(C)C)N1C(=O)OC(C)C)S(=O)(=O)c1ccc(C)cc1 | nt | 1 | 18 | nt | nt
CCOC(=O)[C@]12CCCC=C1N(Cc1ccc(Cl)cc1Cl)C(=O)[C@H](CC(=O)NCCc1ccccc1OC)C2 | nt | 40* | 19 | -2 | nt
COc1ccc(CN2CCC[C@]3(N[C@H](c4ccc(C)cc4)[C@@H]4C(=O)N(Cc5ccccc5)C(=O)[C@@H]43)C2=O)cc1 | -4 | 1 | -2 | 1 | nt
CCOc1cc(N2CCOCC2)c(OCC)cc1NC(=O)c1cc(-c2ccco2)nc2ccccc12 | 1 | 15 | 71* | 1 | -2
